Assay results pooled from the literature.
ABL1 Q252H phosphorylated: Tyrosine-protein kinase ABL1, phosphorylated (ABL1, Homo sapiens, UniProt P00519, Q252H)
ABL1 Q252H non-phosphorylated: Tyrosine-protein kinase ABL1, non-phosphorylated (ABL1, Homo sapiens, UniProt P00519, Q252H)
ABL1 H396P non-phosphorylated: Tyrosine-protein kinase ABL1, non-phosphorylated (ABL1, Homo sapiens, UniProt P00519, H396P)
ABL1 E255K phosphorylated: Tyrosine-protein kinase ABL1, phosphorylated (ABL1, Homo sapiens, UniProt P00519, E255K)
ABL1 T315I non-phosphorylated: Tyrosine-protein kinase ABL1, non-phosphorylated (ABL1, Homo sapiens, UniProt P00519, T315I)
ABL1 F317L non-phosphorylated: Tyrosine-protein kinase ABL1, non-phosphorylated (ABL1, Homo sapiens, UniProt P00519, F317L)
ABL1 phosphorylated: Tyrosine-protein kinase ABL1, phosphorylated (ABL1, Homo sapiens, UniProt P00519)

`CN(CCCC(F)(F)F)c1nccc(-c2cnn3ncccc23)n1` has a remaining binding of 89% (Tyrosine-protein kinase ABL1 (ABL1, Homo sapiens, UniProt P00519, Y253F); binding; 1 µM).
With `COc1cnc(Nc2cccc(S(N)(=O)=O)c2)nc1N1CCN(c2ccccc2)CC1` the remaining binding was 72% (ABL1 Q252H phosphorylated; binding; competition with immobilised ligand; 1 µM).
For `C[C@@H](c1ccc(-n2cnc3c(N)ncnc32)cc1)N1CCc2nn(C)c(Cc3ccccc3)c2C1=O`, the remaining binding was 72% (ABL1 Q252H phosphorylated; binding; competition with immobilised ligand; 0.1 µM).
`Nc1ncc2c(n1)-c1c([nH]c3ccc(C#CC4CC4)cc13)CCCC2` gave a remaining binding of 93% (ABL1 Q252H non-phosphorylated; binding; competition with immobilised ligand; 1 µM).
`COc1ncc2cc3ccccc3nc2c1C#N` gave a remaining binding of 100% (ABL1 H396P non-phosphorylated; cell-free assay; competition with immobilised ligand; 5 µM).
`O=C(NCC1CCOCC1)c1n[nH]cc1NC(=O)c1c(F)cccc1F` gave a remaining binding of 88% (ABL1 E255K phosphorylated; binding; competition with immobilised ligand; 1 µM).
With `CC(C)(O)c1cncc(-c2nc3ccc(F)cc3n2C2CC2)c1` the remaining binding was 85% (ABL1 H396P non-phosphorylated; cell-free assay; competition with immobilised ligand; 1 µM).
`c1cnn2ncc(-c3ccnc(N4CCC45COC5)n3)c2c1` has a remaining binding of 69% (Tyrosine-protein kinase ABL1 (ABL1, Homo sapiens, UniProt P00519, Q252H); binding; 1 µM).
The remaining binding of `CNC(=O)[C@@H]1CC[C@@H](n2c(-c3ccc4cnccc4c3)nc3ccc(C(=O)NCc4cccc(C(N)=O)c4)cc32)C1` is reported as 100% (ABL1 T315I non-phosphorylated; binding; competition with immobilised ligand; 1 µM).
The remaining binding of `O=C(c1ccc(Nc2ncc(Cl)c(-c3ccc(Cl)s3)n2)cc1)N1CCC(N2CCCC2)CC1` is reported as 65% (ABL1 F317L non-phosphorylated; binding; competition with immobilised ligand; 1 µM).
The remaining binding of `Nc1c(C(=O)NCc2ccc(C(=O)NCCCC3CCCCC3)cc2)cnn1-c1ccccc1` is reported as 87% (ABL1 Q252H non-phosphorylated; cell-free assay; competition with immobilised ligand; 0.1 µM).
`O=C(NCCCN1CCOCC1)c1ccc(Nc2nccc(-c3cc4ccccc4s3)n2)cc1` gave a remaining binding of 19% (ABL1 T315I non-phosphorylated; binding; competition with immobilised ligand; 1 µM).
With `CC1CCCN1c1nccc(-c2cnn3ncccc23)n1` (stereo not shown) the remaining binding was 96% (ABL1 phosphorylated; binding; 1 µM).
The remaining binding of `CN(C)c1ncnc(-c2ccc3nc(Nc4cc(CN5CCN(C(=O)CC(F)(F)F)CC5)ccn4)[nH]c3c2)c1Cl` is reported as 49% (ABL1 E255K phosphorylated; binding; competition with immobilised ligand; 1 µM).
With `COc1ccnn2ncc(-c3ccnc(N(C)C)n3)c12` the remaining binding was 85% (Tyrosine-protein kinase ABL1 (ABL1, Homo sapiens, UniProt P00519, F317L); binding; 1 µM).
The remaining binding of `CC(=O)N1CCC(c2ccc(C(=O)NC3=NCCN3)cc2C(F)(F)F)CC1` is reported as 95% (Tyrosine-protein kinase ABL1, phosphorylated (ABL1, Homo sapiens, UniProt P00519, F317L); cell-free assay; competition with immobilised ligand; 1 µM).
For `C[C@@H]1CCN(c2nccc(-c3cnn4ncccc34)n2)C1`, the remaining binding was 61% (ABL1 phosphorylated; binding; 1 µM).
For `Cc1noc([C@H]2C[C@@H](c3ccc(C(F)(F)F)cc3)CN(C(=O)N3CCS(=O)(=O)C3)C2)n1`, the remaining binding was 100% (ABL1 T315I non-phosphorylated; cell-free assay; competition with immobilised ligand; 1 µM).
`O=C(c1ccc(Nc2ncc(Cl)c(-c3cc4ccccc4s3)n2)cc1)N1CCC(N2CCCC2)CC1` has a remaining binding of 26% (ABL1 phosphorylated; binding; competition with immobilised ligand; 1 µM).
With `C[C@@]1(Cc2ccc(C#N)cc2)C(=O)N(c2cc(Cl)cc(Cl)c2)c2ncc(C(=O)NC3(c4nc(C5CCC5)no4)CC3)n21` the remaining binding was 94% (Tyrosine-protein kinase ABL1, non-phosphorylated (ABL1, Homo sapiens, UniProt P00519, F317I); binding; competition with immobilised ligand; 1 µM).
`C=CC(=O)N1CCC(C(=O)NCC(=O)N2CCN(c3nc(-c4cnc(N)nc4C(F)F)nc(N4CCOCC4)n3)CC2)CC1` gave a remaining binding of 93% (ABL1 phosphorylated; binding; competition with immobilised ligand; 1 µM).
The remaining binding of `c1cncc(-c2cccc(Nc3nccc(NC4CCCCC4)n3)c2)c1` is reported as 20% (ABL1 Q252H non-phosphorylated; binding; competition with immobilised ligand; 10 µM).
`C[C@@H]1CN(c2cc(-c3n[nH]c4ccc(OC5(C)CC5)cc34)ncn2)C[C@H](C)O1` gave a remaining binding of 67% (ABL1 phosphorylated; cell-free assay; competition with immobilised ligand; 0.1 µM).
`CC(C)(C)c1ccc(-c2nc(CBr)nn2-c2cccc(O)c2)cc1` has a remaining binding of 74% (ABL1 E255K phosphorylated; cell-free assay; competition with immobilised ligand; 10 µM).
With `CCc1ccccc1C(=O)Nc1n[nH]c2c(C)c(F)c(C3C(C#N)=C(C)N(C)C(C)=C3C#N)cc12` the remaining binding was 82% (ABL1 Q252H non-phosphorylated; cell-free assay; competition with immobilised ligand; 1 µM).
`CN(C)c1ncc(F)c(-c2cnn3ncccc23)n1` gave a remaining binding of 82% (ABL1 phosphorylated; binding; 1 µM).
`O=C(c1ccc(Nc2nccc(-c3cc4ccccc4s3)n2)cc1)N1CCC(N2CCCC2)CC1` has a remaining binding of 78% (ABL1 F317L non-phosphorylated; binding; competition with immobilised ligand; 1 µM).
`CCN1CCN(Cc2ccc(C(=O)Nc3ccc(C)c(Oc4ccc5c(c4)CC(=O)N5)c3)cc2C(F)(F)F)CC1` has a remaining binding of 34% (ABL1 phosphorylated; binding; competition with immobilised ligand; 1 µM).
`CN1CCN(c2ccc(Nc3nccc(-c4ccccc4)n3)cc2C(F)(F)F)CC1` gave a remaining binding of 15% (Tyrosine-protein kinase ABL1 (ABL1, Homo sapiens, UniProt P00519, M351T); binding; 10 µM).
`COc1cnc(Nc2cccc(S(N)(=O)=O)c2)nc1N1CCN(c2ccccc2)C(=O)C1` gave a remaining binding of 86% (ABL1 E255K phosphorylated; binding; competition with immobilised ligand; 1 µM).
With `O=C(NCCCN1CCOCC1)c1ccc(Nc2ncc(Cl)c(-c3ccc(Cl)s3)n2)cc1` the remaining binding was 26% (Tyrosine-protein kinase ABL1, non-phosphorylated (ABL1, Homo sapiens, UniProt P00519); binding; competition with immobilised ligand; 1 µM).
`N[C@H]1CCN(c2nccc(-c3cnn4ncccc34)n2)C1` has a remaining binding of 88% (ABL1 phosphorylated; binding; 1 µM).
With `Cc1cnc(Nc2ccc(C(=O)N3CCC(N4CCCC4)CC3)cc2)nc1-c1cc2ccccc2s1` the remaining binding was 1.1% (ABL1 Q252H non-phosphorylated; binding; competition with immobilised ligand; 1 µM).
With `O=C(Nc1c[nH]nc1C(=O)NC1CCNCC1)c1cc(F)cc(F)c1` the remaining binding was 99% (ABL1 Q252H phosphorylated; binding; competition with immobilised ligand; 1 µM).
